Test results from article PMC8441110 (Computational and Structural Biotechnology Journal, 2021).
Where no end group is shown, it is not given here.

Tests used:
MRSA (BO42 V2E1 A) = assay: MIC/MBC determination; assay type: cell-based, Methicillin-resistant Staphylococcus aureus; conditions: 37 °C, 20 h; for MBC: 10 µl from MIC wells on MHA, no colony growth; for MIC: MHB, 5 × 10^5 CFU/ml, read at 550 nm
Outline: (§1)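 Bacteria grown overnight at 37 °C in MHB and diluted to 5 × 10^5 CFU/ml. Peptide stocks in PBS, two-fold from 51200 µM to 100 µM, added 1 µl per 99 µl suspension. Norfloxacin (20 mg/l) was the positive control. After 20 h at 37 °C, OD 550 nm read; MIC = no apparent growth. For MBC, 10 µl from MIC and higher wells spotted on MHA, 37 °C 20 h; lowest without colonies.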

[1] = tested on: Enterococcus faecium (E. faecium) (NTCC-12697); assay: MIC/MBC determination; assay type: cell-based; conditions: 37 °C, 20 h; for MBC: 10 µl from MIC wells on MHA, no colony growth; for MIC: MHB, 5 × 10^5 CFU/ml, read at 550 nm
Outline: as §1

[2] = tested on: Klebsiella pneumoniae (K. pneumoniae) (ATCC 43816); assay: MIC/MBC determination; assay type: cell-based; conditions: 37 °C, 20 h; for MBC: 10 µl from MIC wells on MHA, no colony growth; for MIC: MHB, 5 × 10^5 CFU/ml, read at 550 nm
Outline: as §1

MRSA (ATCC BAA 1707) = assay: MIC/MBC determination; assay type: cell-based, Methicillin-resistant Staphylococcus aureus; conditions: 37 °C, 20 h; for MBC: 10 µl from MIC wells on MHA, no colony growth; for MIC: MHB, 5 × 10^5 CFU/ml, read at 550 nm
Outline: as §1

MRSA (NCTC 12493) [3] = assay: MIC/MBC determination; assay type: cell-based, Methicillin-resistant Staphylococcus aureus; conditions: 37 °C, 20 h; for MBC: 10 µl from MIC wells on MHA, no colony growth; for MIC: MHB, 5 × 10^5 CFU/ml, read at 550 nm
Outline: as §1

[4] = tested on: Pseudomonas aeruginosa (P. aeruginosa) (ATCC 9027); assay: MIC/MBC determination; assay type: cell-based; conditions: 37 °C, 20 h; for MBC: 10 µl from MIC wells on MHA, no colony growth; for MIC: MHB, 5 × 10^5 CFU/ml, read at 550 nm
Outline: as §1

[5] = tested on: Escherichia coli (E. coli) (ATCC 8739); assay: MIC/MBC determination; assay type: cell-based; conditions: 37 °C, 20 h; for MBC: 10 µl from MIC wells on MHA, no colony growth; for MIC: MHB, 5 × 10^5 CFU/ml, read at 550 nm
Outline: as §1

MRSA (BO38 V1S1 A) = assay: MIC/MBC determination; assay type: cell-based, Methicillin-resistant Staphylococcus aureus; conditions: 37 °C, 20 h; for MBC: 10 µl from MIC wells on MHA, no colony growth; for MIC: MHB, 5 × 10^5 CFU/ml, read at 550 nm
Outline: as §1

[6] = tested on: Staphylococcus aureus (S. aureus) (NCTC 10788); assay: MIC/MBC determination; assay type: cell-based; conditions: 37 °C, 20 h; for MBC: 10 µl from MIC wells on MHA, no colony growth; for MIC: MHB, 5 × 10^5 CFU/ml, read at 550 nm
Outline: as §1

S. aureus (NCTC 10788) = assay: Condition sensitivity assay; assay type: cell-based, Staphylococcus aureus
MRSA (NCTC 12493) [7] = assay: Condition sensitivity assay; assay type: cell-based, Methicillin-resistant Staphylococcus aureus
[8] = tested on: human keratinocyte cell line HaCaT; assay: Lactate dehydrogenase; assay type: cell-based; conditions: HaCaT cells, 100 μM peptide, 24 h, compared to the positive control
Outline: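 Peptide added at 100 µM to 1 µM for 24 h. Lysis buffer gave maximum LDH; after 45 min, supernatant reacted 30 min dark at room temperature, then stopped. Absorbance read at 490 and 680 nm. Release expressed as percent of 1% Triton X-100, PBS negative; nine replicates from three experiments, mean ± SEM.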

Substance | MBC (MRSA (BO42 V2E1 A)) [µM] | MIC (MRSA (BO42 V2E1 A)) [µM] | MBC [1] [µM] | MIC [1] [µM] | MBC [2] [µM] | MIC [2] [µM] | MBC (MRSA (ATCC BAA 1707)) [µM] | MIC (MRSA (ATCC BAA 1707)) [µM] | MBC (MRSA (NCTC 12493) [3]) [µM] | MIC (MRSA (NCTC 12493) [3]) [µM] | MBC [4] [µM] | MIC [4] [µM] | MBC [5] [µM] | MIC [5] [µM] | MBC (MRSA (BO38 V1S1 A)) [µM] | MIC (MRSA (BO38 V1S1 A)) [µM] | MBC [6] [µM] | MIC [6] [µM] | MIC (S. aureus (NCTC 10788); MHB with 6 μM NH4Cl) [µM] | MIC (S. aureus (NCTC 10788); MHB with 1 mM MgCl2) [µM] | also measured
TVAAQLLKKAR-NH2 [GV11] | > 512 | > 512 | > 512 | > 512 | > 512 | > 512 | > 512 | > 512 | > 512 | > 512 | > 512 | > 512 | > 512 | > 512 | > 512 | > 512 | > 512 | > 512 |  |  | 
GVIFNALKGVAKTVAAQLLK-NH2 [GV20] | 64 | 32 | 64 | 16 | 64 | 32 | 32 | 16 | 8 | 8 | 64 | 32 | 32 | 8 | 32 | 16 | 8 | 4 | 4 | 4 | MIC (S. aureus (NCTC 10788); MHB with 2.5 mM CaCl2): 4 µM; MIC (S. aureus (NCTC 10788); MHB with 4 mM FeCl3): 4 µM; MIC (S. aureus (NCTC 10788); MHB with 4.5 mM KCl): 8 µM; MIC (S. aureus (NCTC 10788); MHB with 8 mM ZnCl2): 4 µM; MIC (S. aureus (NCTC 10788); MHB with 150 mM NaCl): 4 µM; MIC (S. aureus (NCTC 10788); MHB with 10% horse serum): 8 µM; MIC (S. aureus (NCTC 10788); PBS (no added salt)): 4 µM; MIC (MRSA (NCTC 12493) [7]; MHB with 6 μM NH4Cl): 8 µM; MIC (MRSA (NCTC 12493) [7]; MHB with 1 mM MgCl2): 8 µM; MIC (MRSA (NCTC 12493) [7]; MHB with 2.5 mM CaCl2): 16 µM; MIC (MRSA (NCTC 12493) [7]; MHB with 4 mM FeCl3): 8 µM; MIC (MRSA (NCTC 12493) [7]; MHB with 4.5 mM KCl): 16 µM; MIC (MRSA (NCTC 12493) [7]; MHB with 8 mM ZnCl2): 8 µM; MIC (MRSA (NCTC 12493) [7]; MHB with 150 mM NaCl): 8 µM; MIC (MRSA (NCTC 12493) [7]; MHB with 10% horse serum): 16 µM; MIC (MRSA (NCTC 12493) [7]; PBS (no added salt)): 8 µM
GVIFNALKGVAK-NH2 [GV12] | > 512 | > 512 | > 512 | > 512 | > 512 | > 512 | > 512 | > 512 | > 512 | > 512 | > 512 | > 512 | > 512 | > 512 | > 512 | > 512 | > 512 | > 512 |  |  | 
GVIFNALK-NH2 [GV8] | > 512 | > 512 | > 512 | > 512 | > 512 | > 512 | > 512 | > 512 | > 512 | > 512 | > 512 | > 512 | > 512 | > 512 | > 512 | > 512 | > 512 | > 512 |  |  | 
GVIFNALKGVAKTVAAQLLKKAR-NH2 [GV23] | 8 | 8 | 16 | 16 | 64 | 32 | 8 | 8 | 2 | 2 | 16 | 16 | 8 | 4 | 8 | 2 | 16 | 2 | 2 | 2 | MIC (S. aureus (NCTC 10788); MHB with 2.5 mM CaCl2): 2 µM; MIC (S. aureus (NCTC 10788); MHB with 4 mM FeCl3): 2 µM; MIC (S. aureus (NCTC 10788); MHB with 4.5 mM KCl): 2 µM; MIC (S. aureus (NCTC 10788); MHB with 8 mM ZnCl2): 2 µM; MIC (S. aureus (NCTC 10788); MHB with 150 mM NaCl): 2 µM; MIC (S. aureus (NCTC 10788); MHB with 10% horse serum): 2 µM; MIC (S. aureus (NCTC 10788); PBS (no added salt)): 2 µM; MIC (MRSA (NCTC 12493) [7]; MHB with 6 μM NH4Cl): 4 µM; MIC (MRSA (NCTC 12493) [7]; MHB with 1 mM MgCl2): 4 µM; MIC (MRSA (NCTC 12493) [7]; MHB with 2.5 mM CaCl2): 2 µM; MIC (MRSA (NCTC 12493) [7]; MHB with 4 mM FeCl3): 2 µM; MIC (MRSA (NCTC 12493) [7]; MHB with 4.5 mM KCl): 2 µM; MIC (MRSA (NCTC 12493) [7]; MHB with 8 mM ZnCl2): 2 µM; MIC (MRSA (NCTC 12493) [7]; MHB with 150 mM NaCl): 2 µM; MIC (MRSA (NCTC 12493) [7]; MHB with 10% horse serum): 2 µM; MIC (MRSA (NCTC 12493) [7]; PBS (no added salt)): 2 µM
GVIFNALKGVAKTVAAQLLKK-NH2 [GV21] | 16 | 8 | 8 | 4 | 16 | 16 | 8 | 4 | 4 | 4 | 16 | 16 | 8 | 4 | 8 | 8 | 4 | 2 | 2 | 2 | MIC (S. aureus (NCTC 10788); MHB with 2.5 mM CaCl2): 2 µM; MIC (S. aureus (NCTC 10788); MHB with 4 mM FeCl3): 2 µM; MIC (S. aureus (NCTC 10788); MHB with 4.5 mM KCl): 2 µM; MIC (S. aureus (NCTC 10788); MHB with 8 mM ZnCl2): 2 µM; MIC (S. aureus (NCTC 10788); MHB with 150 mM NaCl): 2 µM; MIC (S. aureus (NCTC 10788); MHB with 10% horse serum): 2 µM; MIC (S. aureus (NCTC 10788); PBS (no added salt)): 2 µM; MIC (MRSA (NCTC 12493) [7]; MHB with 6 μM NH4Cl): 4 µM; MIC (MRSA (NCTC 12493) [7]; MHB with 1 mM MgCl2): 4 µM; MIC (MRSA (NCTC 12493) [7]; MHB with 2.5 mM CaCl2): 4 µM; MIC (MRSA (NCTC 12493) [7]; MHB with 4 mM FeCl3): 4 µM; MIC (MRSA (NCTC 12493) [7]; MHB with 4.5 mM KCl): 4 µM; MIC (MRSA (NCTC 12493) [7]; MHB with 8 mM ZnCl2): 4 µM; MIC (MRSA (NCTC 12493) [7]; MHB with 150 mM NaCl): 4 µM; MIC (MRSA (NCTC 12493) [7]; MHB with 10% horse serum): 4 µM; MIC (MRSA (NCTC 12493) [7]; PBS (no added salt)): 4 µM; LDH release rate (maximum) [8]: 22.36%
